Values after ≈ are worked out from the molar mass of the structure shown.
Tested on: Aspergillus nidulans
Test: Antifungal activity against Aspergillus nidulans ATCC 38163 after 48 hrs by CLSI M38-A2 method
Format: functional
Details: ATCC 38163, 48 h

Compared with COc1ccc(-c2nc3cc(-c4nc5cc(N6CCN(C)CC6)ccc5[nH]4)ccc3[nH]2)cc1, CCCCCN1CCN(c2ccc3nc(-c4ccc5nc(-c6ccc(OCC)cc6)[nH]c5c4)[nH]c3c2)CC1 is higher in MIC: 15.6 µg/mL (≈ 35.6 µM) for the first, over 31.2 µg/mL for the second.

Compound CCCCCCCCCCCCOc1ccc(-c2nc3ccc(-c4nc5ccc(N6CCN(C)CC6)cc5[nH]4)cc3[nH]2)cc1 has an MIC of over 31.2 µg/mL.

Tested on: Candida albicans
Test: Antifungal activity against Candida albicans ATCC MYA-90819 after 48 hrs by CLSI M27-A3 method
Format: functional
Details: ATCC MYA-90819, 48 h

Going from COc1ccc(-c2nc3cc(-c4nc5cc(N6CCN(C)CC6)ccc5[nH]4)ccc3[nH]2)cc1 to CCCCCN1CCN(c2ccc3nc(-c4ccc5nc(-c6ccc(OCC)cc6)[nH]c5c4)[nH]c3c2)CC1, the MIC rises from 15.6 µg/mL (≈ 35.6 µM) to over 31.2 µg/mL.

CCCCCCCCCCCCOc1ccc(-c2nc3ccc(-c4nc5ccc(N6CCN(C)CC6)cc5[nH]4)cc3[nH]2)cc1 showed an MIC of over 31.2 µg/mL.

Tested on: not listed separately
Test: Cytotoxicity against human BEAS2B cells assessed as reduction in cell survival after 24 hrs by resazurin assay
Format: cell-based
Details: BEAS-2B
Procedure, shortened: (§1)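 Human A549 cells treated 24 h; BEAS 2B cells treated 6 h or 24 h. DMSO-treated cells served as negative control and Triton X-treated cells as positive control. Read-out was cell survival.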

Work on COc1ccc(-c2nc3cc(-c4nc5cc(N6CCN(C)CC6)ccc5[nH]4)ccc3[nH]2)cc1 yielded an IC50 of 1.95 µg/mL (≈ 4.45 µM).

Tested on: Nakaseomyces glabratus
Test: Antifungal activity against Candida glabrata ATCC 2001 after 48 hrs by CLSI M27-A3 method
Format: functional
Details: CBS 138, 48 h

First: COc1ccc(-c2nc3cc(-c4nc5cc(N6CCN(C)CC6)ccc5[nH]4)ccc3[nH]2)cc1
Second: CCCCCN1CCN(c2ccc3nc(-c4ccc5nc(-c6ccc(OCC)cc6)[nH]c5c4)[nH]c3c2)CC1
The MIC of the first is lower: 3.9 µg/mL (≈ 8.89 µM) for the first, over 31.2 µg/mL for the second.

Compound CCCCCCCCCCCCOc1ccc(-c2nc3ccc(-c4nc5ccc(N6CCN(C)CC6)cc5[nH]4)cc3[nH]2)cc1 has an MIC of over 31.2 µg/mL.

Tested on: Candida albicans
Test: Antifungal activity against Candida albicans ATCC MYA-1237 after 48 hrs by CLSI M27-A3 method
Format: functional
Details: ATCC MYA-1237, 48 h

Compared with COc1ccc(-c2nc3cc(-c4nc5cc(N6CCN(C)CC6)ccc5[nH]4)ccc3[nH]2)cc1, CCCCCN1CCN(c2ccc3nc(-c4ccc5nc(-c6ccc(OCC)cc6)[nH]c5c4)[nH]c3c2)CC1 is higher in MIC: 15.6 µg/mL (≈ 35.6 µM) for the first, over 31.2 µg/mL for the second.

With CCCCCCCCCCCCOc1ccc(-c2nc3ccc(-c4nc5ccc(N6CCN(C)CC6)cc5[nH]4)cc3[nH]2)cc1 the MIC was over 31.2 µg/mL.

Tested on: A549
Test: Cytotoxicity against human A549 cells assessed as reduction in cell survival after 24 hrs by resazurin assay
Format: cell-based
Details: A549, 24 h
Procedure, shortened: as §1

Work on COc1ccc(-c2nc3cc(-c4nc5cc(N6CCN(C)CC6)ccc5[nH]4)ccc3[nH]2)cc1 yielded an IC50 of 0.98 µg/mL (≈ 2.23 µM).

Tested on: Pichia kudriavzevii
Test: Antifungal activity against Candida krusei ATCC 6258 after 48 hrs by CLSI M27-A3 method
Format: functional
Details: ATCC 6258, 48 h

Compared with COc1ccc(-c2nc3cc(-c4nc5cc(N6CCN(C)CC6)ccc5[nH]4)ccc3[nH]2)cc1, CCCCCN1CCN(c2ccc3nc(-c4ccc5nc(-c6ccc(OCC)cc6)[nH]c5c4)[nH]c3c2)CC1 is higher in MIC: 31.2 µg/mL (≈ 71.1 µM) for the first, over 31.2 µg/mL for the second.

With CCCCCCCCCCCCOc1ccc(-c2nc3ccc(-c4nc5ccc(N6CCN(C)CC6)cc5[nH]4)cc3[nH]2)cc1 the MIC was over 31.2 µg/mL.

Tested on: Candida albicans
Test: Antifungal activity against Candida albicans ATCC 10231 after 48 hrs by CLSI M27-A3 method
Format: functional
Details: ATCC 10231, 48 h

Compared with COc1ccc(-c2nc3cc(-c4nc5cc(N6CCN(C)CC6)ccc5[nH]4)ccc3[nH]2)cc1, CCCCCN1CCN(c2ccc3nc(-c4ccc5nc(-c6ccc(OCC)cc6)[nH]c5c4)[nH]c3c2)CC1 is higher in MIC: 15.6 µg/mL (≈ 35.6 µM) for the first, over 31.2 µg/mL for the second.

For CCCCCCCCCCCCOc1ccc(-c2nc3ccc(-c4nc5ccc(N6CCN(C)CC6)cc5[nH]4)cc3[nH]2)cc1, the MIC was over 31.2 µg/mL.

Tested on: Candida parapsilosis
Test: Antifungal activity against Candida parapsilosis ATCC 22019 after 48 hrs by CLSI M27-A3 method
Format: functional
Details: Lodderomyces parapsilosis, ATCC 22019, 48 h

First: COc1ccc(-c2nc3cc(-c4nc5cc(N6CCN(C)CC6)ccc5[nH]4)ccc3[nH]2)cc1
Second: CCCCCN1CCN(c2ccc3nc(-c4ccc5nc(-c6ccc(OCC)cc6)[nH]c5c4)[nH]c3c2)CC1
The MIC of the first is lower: 3.9 µg/mL (≈ 8.89 µM) for the first, over 31.2 µg/mL for the second.

Work on CCCCCCCCCCCCOc1ccc(-c2nc3ccc(-c4nc5ccc(N6CCN(C)CC6)cc5[nH]4)cc3[nH]2)cc1 yielded an MIC of over 31.2 µg/mL.

Tested on: Candida albicans
Test: Antifungal activity against Candida albicans ATCC MYA-2876 after 48 hrs by CLSI M27-A3 method
Format: functional
Details: ATCC MYA-2876, 48 h

Going from COc1ccc(-c2nc3cc(-c4nc5cc(N6CCN(C)CC6)ccc5[nH]4)ccc3[nH]2)cc1 to CCCCCN1CCN(c2ccc3nc(-c4ccc5nc(-c6ccc(OCC)cc6)[nH]c5c4)[nH]c3c2)CC1, the MIC rises from 15.6 µg/mL (≈ 35.6 µM) to over 31.2 µg/mL.

Work on CCCCCCCCCCCCOc1ccc(-c2nc3ccc(-c4nc5ccc(N6CCN(C)CC6)cc5[nH]4)cc3[nH]2)cc1 yielded an MIC of over 31.2 µg/mL.

Tested on: not listed separately
Test: Cytotoxicity against human BEAS2B cells assessed as reduction in cell survival after 6 hrs by resazurin assay
Format: cell-based
Details: beas-2b
Procedure, shortened: as §1

For COc1ccc(-c2nc3cc(-c4nc5cc(N6CCN(C)CC6)ccc5[nH]4)ccc3[nH]2)cc1, the Activity was “Non-toxic”.

Tested on: Aspergillus flavus
Test: Antifungal activity against Aspergillus flavus ATCC MYA-3631 after 48 hrs by CLSI M38-A2 method
Format: functional
Details: ATCC MYA-3631, 48 h

Compared with COc1ccc(-c2nc3cc(-c4nc5cc(N6CCN(C)CC6)ccc5[nH]4)ccc3[nH]2)cc1, CCCCCN1CCN(c2ccc3nc(-c4ccc5nc(-c6ccc(OCC)cc6)[nH]c5c4)[nH]c3c2)CC1 is higher in MIC: 31.2 µg/mL (≈ 71.1 µM) for the first, over 31.2 µg/mL for the second.

Compound CCCCCCCCCCCCOc1ccc(-c2nc3ccc(-c4nc5ccc(N6CCN(C)CC6)cc5[nH]4)cc3[nH]2)cc1 has an MIC of over 31.2 µg/mL.

Tested on: Candida albicans
Test: Antifungal activity against Candida albicans ATCC MYA-2310 after 48 hrs by CLSI M27-A3 method
Format: functional
Details: ATCC MYA-2310, 48 h

Compared with COc1ccc(-c2nc3cc(-c4nc5cc(N6CCN(C)CC6)ccc5[nH]4)ccc3[nH]2)cc1, CCCCCN1CCN(c2ccc3nc(-c4ccc5nc(-c6ccc(OCC)cc6)[nH]c5c4)[nH]c3c2)CC1 is higher in MIC: 7.8 µg/mL (≈ 17.8 µM) for the first, over 31.2 µg/mL for the second.

With CCCCCCCCCCCCOc1ccc(-c2nc3ccc(-c4nc5ccc(N6CCN(C)CC6)cc5[nH]4)cc3[nH]2)cc1 the MIC was over 31.2 µg/mL.

Tested on: Candida albicans
Test: Antifungal activity against Candida albicans ATCC MYA-1003 after 48 hrs by CLSI M27-A3 method
Format: functional
Details: ATCC MYA-1003, 48 h

COc1ccc(-c2nc3cc(-c4nc5cc(N6CCN(C)CC6)ccc5[nH]4)ccc3[nH]2)cc1 and CCCCCN1CCN(c2ccc3nc(-c4ccc5nc(-c6ccc(OCC)cc6)[nH]c5c4)[nH]c3c2)CC1 cannot be ordered by MIC: over 31.2 µg/mL for the first, over 31.2 µg/mL for the second.

With CCCCCCCCCCCCOc1ccc(-c2nc3ccc(-c4nc5ccc(N6CCN(C)CC6)cc5[nH]4)cc3[nH]2)cc1 the MIC was over 31.2 µg/mL.

Tested on: Candida albicans
Test: Antifungal activity against Candida albicans ATCC 64124 after 48 hrs by CLSI M27-A3 method
Format: functional
Details: ATCC 64124, 48 h

Going from COc1ccc(-c2nc3cc(-c4nc5cc(N6CCN(C)CC6)ccc5[nH]4)ccc3[nH]2)cc1 to CCCCCN1CCN(c2ccc3nc(-c4ccc5nc(-c6ccc(OCC)cc6)[nH]c5c4)[nH]c3c2)CC1, the MIC rises from 31.2 µg/mL (≈ 71.1 µM) to over 31.2 µg/mL.

CCCCCCCCCCCCOc1ccc(-c2nc3ccc(-c4nc5ccc(N6CCN(C)CC6)cc5[nH]4)cc3[nH]2)cc1 gave an MIC of over 31.2 µg/mL.

Tested on: Aspergillus terreus
Test: Antifungal activity against Aspergillus terreus ATCC MYA3633 after 48 hrs by CLSI M38-A2 method
Format: functional
Details: ATCC MYA3633, 48 h

First: COc1ccc(-c2nc3cc(-c4nc5cc(N6CCN(C)CC6)ccc5[nH]4)ccc3[nH]2)cc1
Second: CCCCCN1CCN(c2ccc3nc(-c4ccc5nc(-c6ccc(OCC)cc6)[nH]c5c4)[nH]c3c2)CC1
The MIC of the first is lower: 15.6 µg/mL (≈ 35.6 µM) for the first, over 31.2 µg/mL for the second.

CCCCCCCCCCCCOc1ccc(-c2nc3ccc(-c4nc5ccc(N6CCN(C)CC6)cc5[nH]4)cc3[nH]2)cc1 gave an MIC of over 31.2 µg/mL.
